# An excerpt weighted towards active compounds, which were near 2.1% of everything screened.
# BaF3 parental = counter-screen for JAK2V617F inhibitors: parental Ba/F3 viability inhibitors. CellTiter-Glo ATP luminescence. inhibition, % at 5.6 µM. actives 1.1% (n = 220,000);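 active means inhibition above a per-campaign cutoff, the mean inhibition of all tested compounds plus 3 SD, cut at about 27% in these data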;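 further: 0% = DMSO wells and 100% = JAK Inhibitor I control wells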
# Ba/F3 V617F tox = loss of viability in JAK2V617F-driven Ba/F3 cells. Ba/F3 EpoR-JAK2V617F viability, ATP luminescence. inhibition, % at 5.6 µM. actives 1.1% (n = 220,000);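 active means inhibition above the campaign mean plus 3 SD over all tested compounds, cut at about 24% in these data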;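 further: cytokine-independent growth of Ba/F3 cells driven by EpoR plus mutant JAK2; 0% = DMSO-treated cells and 100% = JAK inhibitor I control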
# IEC-6 tox-1 = IEC-6 cytotoxicity, counter-screen for KLF5 inhibitors. AID 1825. luminescence viability. inhibition, % at 5 µM. actives 0.78% (n = 290,000);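 further: 0% = plate median of test compound wells and 100% = cytotoxic reference compound wells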
# b-catenin transl = modulators of beta-catenin nuclear translocation. HeLa beta-catenin nuclear translocation, immunofluorescence imaging. actives 0.3% (n = 190,000). nuclear translocation activity, % at 5 µM;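 active means nuclear translocation activity above 50% at 5 µM, with a well cell count of 50 or more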;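 further: per-cell ratio of nuclear to cytoplasmic median beta-catenin stain intensity; plate controls were DMSO negative control for no effect and GSK-3 inhibitor IX positive control for full effect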
#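 System: Human HeLa cells, endogenous beta-catenin | Compound dosing: 5 µM primary, 0.02–20 µM confirmation | Timing: 24 h compound exposure at 37°C, 5% CO2 | Measured by: Fluorescence imaging of beta-catenin antibody stain plus DAPI | Read-out basis: % activation of per-cell nuclear versus cytoplasmic median beta-catenin signal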
# MT stabilize HCS = stabilizes microtubules in HeLa cells. AID 2205. HeLa tubulin immunostaining HCS, 24 h; share of cells brighter than vehicle mean+2SD. actives 0.83% (n = 200,000). % tubulin-high responders, % at 10 µM;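 active means plate Z-score above 3 for both tubulin-high and condensed-nucleus cell shares, with cell loss under 80%, at 10 µM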;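 further: anti alpha tubulin signal scored within the nucleus-defined area of each cell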
# KLF5 inhibitor = inhibitors of KLF5 expression; DLD-1 KLF5 promoter-luciferase reporter, luminescence; inhibition, % at 5 µM; actives 0.23% (n = 290,000);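 active means inhibition above a per-plate limit of that plate's mean compound inhibition plus 3 SD, cut at about 60% in these data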;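 further: 0% = DMSO wells and 100% = LY294002 at 200 µM; higher means less KLF5 promoter-driven luciferase light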
# BaF3 tox 2 = counter-screen for JAK2V617F inhibitors: parental Ba/F3 viability inhibitors; shares compounds with Ba/F3 V617F tox; CellTiter-Glo luminescence; cells kept alive by added IL-3; inhibition, % at 5.6 µM; actives 31% (n = 580); AID 1520;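 active means cell growth inhibition above the hit limit set in the earlier mutant JAK2 cell screen, cut at about 27% in these data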;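 further: plate controls were DMSO-treated cells for no effect and JAK Inhibitor I control wells for full effect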
# JAK2V617F conf = confirmation: loss of viability in JAK2V617F-dependent Ba/F3 cells; shares compounds with Ba/F3 V617F tox; Ba/F3 EpoR-JAK2V617F viability, CellTiter-Glo luminescence; inhibition, % at 5.6 µM; actives 66% (n = 580);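 active means mean inhibition above the hit cutoff derived in the earlier primary screen, cut at about 25% in these data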;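 further: 0% = DMSO-treated cells and 100% = JAK inhibitor I control wells; higher means lower luminescence from reduced cell ATP and viability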
# KLF5 confirm = confirmation of KLF5 inhibitors; AID 1834; actives 79% (n = 610); inhibition, % at 4 µM; shares compounds with KLF5 inhibitor; DLD-1 KLF5 promoter firefly luciferase reporter, luminescence;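 active means inhibition above a set limit taken from the earlier primary screen, cut at about 63% in these data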;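 further: 0% = DMSO wells and 100% = LY294002 at 200 µM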
# IEC-6 tox-2 = counter-screen for KLF5 inhibitors: cytotoxicity in rat IEC-6 cells; actives 56% (n = 610); IEC-6 rat intestinal cells, viability luminescence; AID 1905; inhibition, % at 4 µM; shares compounds with KLF5 inhibitor; in the data active means inhibition above about 23%;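 further: cells exposed to compounds for 48 hours before viability read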
# IEC-6 cytotox cf = IEC-6 cytotoxicity, confirmation assay. shares compounds with IEC-6 tox-1. IEC-6 rat intestinal epithelial viability, luminescence. inhibition, % at 5 µM. actives 63% (n = 1,900). AID 1907;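 further: 0% = vehicle and 100% = reference cytotoxic drug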
# Starred values were filed as active, the others as inactive; . = not tested or not shown. Unless noted, no stated cut-off is given here; in the data, active means inhibition above about 22%; inactive means the rest.
SMILES,BaF3 parental,Ba/F3 V617F tox,IEC-6 tox-1,b-catenin transl,MT stabilize HCS,KLF5 inhibitor,KLF5 confirm,IEC-6 tox-2,others
Cc1ccc2[nH]c(-c3cccc(F)c3)cc(=O)c2c1,83*,83*,91*,.,27*,62*,73*,59*,IEC-6 cytotox cf=57*
COc1cc(-c2noc(C)c2/C=C/c2ccc(OC(C)=O)cc2)cc(OC)c1OC,.,.,91*,.,.,71*,83*,63*,IEC-6 cytotox cf=60*
COCCNC(=O)CSc1ccccc1C(=O)NC1CCSc2ccccc21 (centres undefined),.,.,8,.,.,14,.,.,
COc1cc(-c2nnc3n2N=C(c2ccccc2)CS3)cc(OC)c1OC,81*,74*,77*,93*,46*,79*,73*,69*,IEC-6 cytotox cf=67*
Cc1ccc(OCCOC(=O)Cn2nc(C)c([N+](=O)[O-])c2C)cc1,8,26*,3,0,2,16,.,.,BaF3 tox 2=2;JAK2V617F conf=3
COc1cccc(N2CCN(C(=O)c3ccc(CS(=O)c4ccc(C)cc4)o3)CC2)c1 (centres undefined),.,.,85*,.,.,74*,92*,85*,IEC-6 cytotox cf=59*
CC1=Nc2cc(C(=O)NCCCN3CCN(C)CC3)ccc2Sc2ccc(C)cc21,.,.,-3,.,.,-35,.,.,
CC(C)C(=O)Nc1ccc(C(=O)NCc2cccnc2)cc1,20,60*,62*,1,4,-25,.,.,BaF3 tox 2=35*;JAK2V617F conf=99*;IEC-6 cytotox cf=23*
Cc1ccc(C(=O)N/N=C/c2ccc(-c3cccc(C(F)(F)F)c3)o2)cn1,-2,39*,28*,12,.,35,.,.,BaF3 tox 2=58*;JAK2V617F conf=91*;IEC-6 cytotox cf=37*
CCN(CC)c1ccc(-c2nn3c(-c4ccccc4OC)nnc3s2)cc1,87*,93*,93*,.,21,80*,91*,72*,IEC-6 cytotox cf=77*
CC(C)NS(=O)(=O)c1ccc(CCC(=O)N2CCC(C(N)=O)CC2)cc1,8,2,-4,1,4,-17,.,.,
Cc1[nH]c(C)c(S(=O)(=O)NCc2ccc(Cl)cc2)c1C(=O)N1CCCC1,.,.,-9,.,.,-7,.,.,
CCOC(=O)c1sc2ncn(C(C)C(=O)OC)c(=O)c2c1C (centres undefined),1,-4,2,0,2,1,.,.,
COc1cc2c(c(OC)c1OC)-c1ccc(NC(=O)c3ccccc3)c(=O)cc1[C@@H](NC(C)=O)CC2,.,.,87*,.,.,77*,64*,49*,IEC-6 cytotox cf=49*
Cc1ccc(N(C(=O)CCl)C(C(=O)NC2CCCCC2)c2cccnc2)cc1C (centres undefined),-3,86*,80*,8,11,-11,.,.,BaF3 tox 2=77*;JAK2V617F conf=100*;IEC-6 cytotox cf=63*
CCc1ccc(CNC(=O)CCc2nnc(Cc3cccc(C(F)(F)F)c3)o2)nc1,12,4,9,-2,2,9,.,.,
CCOC(=O)N1CCC(N2C(=O)c3ccc(C(=O)NCCOC)cc3C2=O)CC1,.,.,-6,.,.,-15,.,.,
COc1ccc2oc(C(=O)OCC(=O)N(CCC#N)c3ccccc3)c(C)c2c1,.,.,-1,.,.,-19,.,.,
COc1ccc(NS(=O)(=O)c2cc(C)ccc2NC(=O)c2cc(C)oc2C)cc1,79*,75*,82*,.,21*,62*,81*,62*,IEC-6 cytotox cf=62*
CCOc1ccccc1C(=O)Nc1ccsc1C(=O)OC,16,54*,32*,57*,28*,12,.,.,BaF3 tox 2=58*;JAK2V617F conf=94*;IEC-6 cytotox cf=53*
O=C(Nc1ccc(Oc2ccc3c(c2)C(=O)N(c2ccc(O)cc2)C3=O)cc1)c1cccs1,7,3,1,0,3,-34,.,.,
COC(=O)CSc1nnc2cc(C)c3ccccc3n12,-1,-1,0,0,.,-20,.,.,
CC(C)(C)c1ccc(-c2noc(CCC(N)=O)n2)cc1,6,5,6,-1,3,86*,85*,-4,
C=C(C)CNC(=O)c1ccc(OC2CCN(S(=O)(=O)N(C)C)CC2)cc1,4,0,-6,-3,2,-32,.,.,
COc1ccc(NC(=S)N(CCc2c(C)[nH]c3ccc(C)cc23)Cc2cccs2)cc1,10,3,-2,0,5,4,.,.,
SMILES,BaF3 parental,Ba/F3 V617F tox,IEC-6 tox-1,b-catenin transl,MT stabilize HCS,KLF5 inhibitor,KLF5 confirm,IEC-6 tox-2,others
COc1ccc(C(=S)N2CCN(c3ccccc3Cl)CC2)cc1OC,4,-4,3,0,.,-4,.,.,
Cn1cc(C(=O)N/N=C/c2c(O)ccc3ccccc23)ccc1=O,7,1,-6,6,6,32,.,.,
CCc1c(C)nc2ncnn2c1Nc1ccc(C)cc1,.,.,10,.,.,-14,.,.,
COc1ccc(/C=N/Nc2nc3ccccc3[nH]2)cc1OC,0,0,8,0,4,-14,.,.,
Cc1ccc(S(=O)(=O)Cc2ccc(C(=O)N3CCN(c4cccc(C)c4C)CC3)o2)cc1,.,.,77*,.,.,64*,68*,57*,IEC-6 cytotox cf=56*
COc1cccc(/C=N/Nc2ccnc(=O)[nH]2)c1O,.,.,97*,.,.,81*,11,8,IEC-6 cytotox cf=24*
O=C(COc1c(Br)cc(Br)cc1Br)N/N=C/c1ccco1,.,.,5,.,.,-17,.,.,
O=C(c1ccc(Br)cc1)c1cc([N+](=O)[O-])ccc1N1CCCCC1,79*,83*,87*,63*,17*,84*,82*,63*,IEC-6 cytotox cf=60*
CC/C(C)=N/Nc1nc(-c2cc3cccc(OC)c3oc2=O)cs1,-1,-2,-3,-2,.,-84,.,.,
CCOc1cc(CNc2ccc3c(c2)OCCO3)cc(Br)c1OCC,74*,74*,83*,120*,13,7,.,.,IEC-6 cytotox cf=53*
Cc1nc(NC2=NCN(Cc3ccccc3)CN2)nc2ccccc12,.,.,.,0,.,.,.,.,
COc1cccc(N2CCN(C(=O)c3ccc(CS(=O)c4ccccc4Cl)o3)CC2)c1 (centres undefined),.,.,90*,.,.,74*,84*,62*,IEC-6 cytotox cf=60*
Cc1csc(NC(=O)c2cc3c(C)nn(Cc4ccccc4Cl)c3s2)n1,10,36*,1,-1,2,-24,.,.,BaF3 tox 2=24;JAK2V617F conf=27*
COc1cccc(NC(=O)Nc2nnc(Cc3ccc(F)cc3)s2)c1,.,.,6,.,.,-3,.,.,
Cc1cc2nccc(-c3ccc(Cl)c([N+](=O)[O-])c3)n2n1,9,-1,-2,-1,2,-3,.,.,
O=C(N/N=C/c1ccc(OC(=O)c2ccc(Br)cc2)cc1)c1ccncc1,.,.,-6,.,.,-13,.,.,
CN(C)c1ccc(C(=O)c2ccc(N(C)C)c3ccccc23)cc1,94*,94*,97*,39,12,80*,92*,85*,IEC-6 cytotox cf=84*
COc1ccccc1N(C(=O)CCl)c1cn(C(C)=O)c2ccccc12,-1,75*,57*,1,.,-7,.,.,BaF3 tox 2=4;JAK2V617F conf=87*;IEC-6 cytotox cf=23*
C/C(=N\NC(=O)c1c([N+](=O)[O-])c(C)nn1C)c1ccc(NC(=O)C2CCCC2)cc1,.,.,77*,.,.,65*,76*,54*,IEC-6 cytotox cf=64*

# Bioassay records: PubChem, several laboratories
